Data: ChEMBL document CHEMBL1158092, “Discovery, synthesis, and insecticidal activity of cycloaspeptide E” (2006)
≈ marks a conversion by molar mass, not a printed value. Calls of active or inactive are those of the source. No cut-off for these calls is given here. Where a SMILES comes first, the peptide text is derived from it.

How the values were obtained:
Spodoptera exigua [1] = assay: Insecticidal activity against beet armyworm assessed as circling dosed by ingestion from leaf after 18 hrs by lepidopteran limited ingestion exposure assay; format: functional, organism-based
Trichoplusia ni [2] = assay: Insecticidal activity against cabbage looper assessed as body tremors dosed by ingestion from leaf after 18 hrs by lepidopteran limited ingestion exposure assay; format: functional, organism-based
Trichoplusia ni [3] = assay: Insecticidal activity against cabbage looper assessed as mortality dosed by ingestion from leaf after 24 hrs by lepidopteran limited ingestion exposure assay; format: functional
How it was run: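 Cabbage leaf disks (0.25 cm²) were each treated with 1 µL of a 5 mg/mL acetone solution and dried. Each disk was offered to one of six cabbage looper larvae for 24 h, held individually under ambient lab conditions. Solvent and untreated disk controls were included. Afterwards, mortality, intoxication symptoms and disk consumption were noted, and larvae were given artificial diet.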

Spodoptera exigua [4] = assay: Insecticidal activity against 3/4th instar beet armyworm assessed as intoxication and mortality topically dosed at 5 ug/larva after 24 hrs by lepidopteran topical assay
Trichoplusia ni [5] = assay: Insecticidal activity against 3/4th instar cabbage looper assessed as intoxication topically dosed at 5 ug/larva after 24 hrs by lepidopteran topical assay
Spodoptera exigua [6] = assay: Insecticidal activity against beet armyworm eggs assessed as inhibition of insect growth at 28 degC after 6 days by lepidopteran diet assay; format: functional; details: 144 h
How it was run: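 Beet armyworm eggs (8-10 per well) on artificial diet in 96-well plates. Test samples were applied in acetone-water (50:50), dried onto the diet surface, and tested at 0.98-500 ppm (of diet weight) in 2-fold steps. Plates were incubated 6 days at 28 °C. Value is the minimum concentration inhibiting growth relative to untreated control.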

Spodoptera exigua [7] = assay: Insecticidal activity against fourth instar beet armyworm assessed as body tremors and partial paralysis after 1 hrs by BAW injection assay; format: functional, organism-based
Spodoptera exigua [8] = assay: Insecticidal activity against fourth instar beet armyworm assessed as body tremors and partial paralysis after 3 to 6 hrs by BAW injection assay; format: functional
Spodoptera exigua [9] = assay: Insecticidal activity against 3/4th instar beet armyworm assessed as intoxication and mortality topically dosed at 2.5 ug/larva after 24 hrs by lepidopteran topical assay; format: functional, organism-based
Trichoplusia ni [10] = assay: Insecticidal activity against 3/4th instar cabbage looper assessed as intoxication topically dosed at 2.5 ug/larva after 24 hrs by lepidopteran topical assay; format: functional
Spodoptera exigua [11] = assay: Insecticidal activity against fourth instar beet armyworm assessed as body tremors and partial paralysis after 24 hrs by BAW injection assay; format: functional, organism-based
How it was run: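 Six fourth-instar beet armyworm were each injected with 0.5 µL of a 20 mg/mL acetone solution (10 µg/insect). Solvent-only and untreated controls were included. Larvae were held singly with artificial diet under ambient conditions. Intoxication symptoms were scored at 1, 24 and 48 h, and mortality at 48 h.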

## CC(C)C[C@@H]1NC(=O)[C@H](Cc2ccccc2)N(C)C(=O)[C@H](C)NC(=O)c2ccccc2NC(=O)[C@H](Cc2ccc(O)cc2)N(C)C1=O [CYCLOASPEPTIDE A] (HELM PEPTIDE1{[O=C(c1ccccc1N[*:1])[*:2]].A.[meF].L.[meY]}$PEPTIDE1,PEPTIDE1,1:R1-5:R2$$$V2.0)
Spodoptera exigua [1]
  Activity: Active
Trichoplusia ni [2]
  Activity: Active
Trichoplusia ni [3]
  Activity: inactive
Spodoptera exigua [4]
  Activity: inactive
Trichoplusia ni [5]
  Activity: inactive
Spodoptera exigua [6]
  MIC: > 500 µg/mL
Spodoptera exigua [7]
  Activity: inactive

## CC[C@H]1CCC[C@H](O[C@H]2CC[C@H](N(C)C)[C@@H](C)O2)[C@@H](C)C(=O)C2=C[C@@H]3[C@@H](C=C[C@@H]4C[C@@H](O[C@@H]5O[C@@H](C)[C@H](OC)[C@@H](OC)[C@H]5OC)C[C@@H]34)[C@@H]2CC(=O)O1 [SPINOSYN A]
Spodoptera exigua [6]
  MIC: 0.02 µg/mL (≈ 0.0273 µM)

## CC(C)C[C@@H]1NC(=O)[C@H](Cc2ccccc2)N(C)C(=O)[C@H](C)NC(=O)c2ccccc2NC(=O)[C@H](Cc2ccccc2)N(C)C1=O [CYCLOASPEPTIDE E] (HELM PEPTIDE1{[O=C(c1ccccc1N[*:1])[*:2]].A.[meF].L.[meF]}$PEPTIDE1,PEPTIDE1,1:R1-5:R2$$$V2.0)
Spodoptera exigua [1]
  Activity: Active
Trichoplusia ni [2]
  Activity: Active
Trichoplusia ni [3]
  Activity: 15%
Spodoptera exigua [8]
  Activity: 85%
Spodoptera exigua [9]
  Activity: inactive
Trichoplusia ni [10]
  Activity: 50%
Spodoptera exigua [6]
  MIC: 10 µg/mL (≈ 16 µM)
Spodoptera exigua [11]
  Activity: inactive
